Consider seven molecules from ChEMBL document CHEMBL1123913, “Discovery and anticonvulsant activity of the potent metabolic inhibitor 4-amino-N-(2,6-dimethylphenyl)-3,5-dimethylbenzamide” (1987).

In general, ED50 refers to the midpoint of the dose-response relation.

Active and inactive are the calls of the source. No cut-off for these calls is given here.

In test [1] the test system is Mus musculus. Kind of test: Antagonistic activity against MES (Maximal Electroshock)-induced seizures after oral administration to mice. The class given is functional. The gist of the method: (§1)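 Fasted (90 min) mice dosed orally with a range of doses as suspension in 5% acacia/water. Electroshock 40 mA, 0.1 s, ac, via corneal electrodes at the time of peak effect, using at least four doses, 12 mice per dose. ED50 for prevention of tonic-extensor convulsions by Litchfield–Wilcoxon, with 95% confidence limits.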
(In general: In the maximal electroshock model the usual endpoint is tonic extension of the hind limbs.)

Test [2] has as its system Mus musculus. Kind of test: Time taken for peak anticonvulsant effect(TPE) was measured by oral administration to mice. The class given is functional. The gist of the method: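 Fasted mice, four per group, given a range of oral doses in 5% acacia/water. Challenged with corneal electroshock (40 mA, 0.1 s, ac) at 0.5, 1, 2, 3 and 4 h after dosing to find the time of peak anticonvulsant effect.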

For test [3], the species on record is Mus musculus. Kind of test: Ataxia or neurological deficit was measured as horizontal screen test(HS) in mice. The class given is functional. In a few lines:
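Male CF1 mice (20–25 g), fasted 90 min, given oral doses as suspension in 5% acacia/water, then placed on a 13 cm × 13 cm wire screen. Retested at the time of peak effect with at least four doses and 12 mice per dose. ED50 by Litchfield–Wilcoxon, with 95% confidence limits.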

In test [4] the test system is Mus musculus. Put plainly: Plasma concentration was determined after 30 min of oral administration in mice. In kind it is functional, organism-based. In a few lines: (§2)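 Three groups of two mice dosed orally at 1.7, 3.5 or 5.6 mg/kg, suspended in 5% acacia. Blood taken by cardiac puncture under methoxyfluorane into heparin, plasma stored at −30 °C. Parent and N-acetyl metabolite measured by C18 HPLC with absorbance detection against plasma standards of 50–2000 ng/mL. Detection limit 25 ng/mL. Mean ± SEM.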

For test [5], the system named is Mus musculus. Put plainly: Plasma concentration was determined after 60 min of oral administration in mice. In kind it is functional, organism-based. In a few lines: as §2
The test system of test [6] is Mus musculus. Kind of test: Plasma concentration was determined after 120 min of oral administration in mice. The class given is functional, organism-based. The gist of the method:
as §2

In test [7] the test system is Mus musculus. Put plainly: Antagonistic activity against MES(Maximal Electroshock)-induced seizures after oral administration to mice. In kind it is functional. In a few lines: as §1
Test [8] concerns Mus musculus. Put plainly: Plasma concentration was determined after 360 min of oral administration in mice. In kind it is functional, organism-based. In a few lines:
as §2

Test [9] deals with Mus musculus. Kind of test: Plasma concentration was determined after 240 min of oral administration in mice. The class given is functional, organism-based. The gist of the method:
as §2

Test [10] has as its system Mus musculus. Kind of test: Ataxia or neurological deficit was measured as horizontal screen test(HS) in mice at the highest dose of 300 mg/kg; NA means Not active. The class given is functional, organism-based. On the set-up: dose 300 mg/kg.
Test [11] is described as follows: Protective index (HS ED50/MES ED50) after oral administration in mice. The class given is functional. The gist of the method:
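Ratio of the horizontal-screen ED50 to the MES ED50. Both come from oral dosing of fasted mice in 5% acacia/water at the time of peak effect and are calculated by Litchfield–Wilcoxon.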

Test [12] deals with Mus musculus. Kind of test: Effect on Hexobarbitol-Induced sleeping time in mice at a dose of 6.4 mg/kg peroral administration. The note with it: route oral. The class given is functional. The gist of the method:
(§3)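 Groups of 10 fasted mice dosed orally in 5% acacia/water. Hexobarbital 100 mg/kg ip, solubilized with stoichiometric NaOH, given 0.5 h later. Sleeping time is loss of righting reflex, to the nearest minute. Reported as mean ± SEM and percent increase over hexobarbital control.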

The subject of test [13] is Mus musculus. Put plainly: Effect on Hexobarbitol-Induced sleeping time in mice at a dose of 3.2 mg/kg peroral administration. In kind it is functional. The note with it: route oral. In a few lines:
as §3

Test [14] deals with Mus musculus. Kind of test: Effect on Hexobarbitol-Induced sleeping time in mice at a dose of 12.8 mg/kg peroral administration. In kind it is functional. The note with it: route oral. The gist of the method: as §3
Test [15] concerns Mus musculus. Put plainly: Effect on Hexobarbitol-Induced sleeping time in mice at a dose of 0 mg/kg peroral administration. In kind it is functional. The note with it: route oral. The gist of the method: as §3
Test [16] relates to Mus musculus. Put plainly: Effect on Hexobarbitol-Induced sleeping time in mice at a dose of 1.6 mg/kg peroral administration. The note with it: route oral. In kind it is functional. In a few lines: as §3
Test [17] has as its system Mus musculus. Kind of test: Effect on Hexobarbitol-Induced sleeping time in mice at a dose of 3.8 mg/kg peroral administration. The note with it: route oral. The class given is functional. In a few lines:
(§4)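 Groups of 10 fasted mice dosed orally in 5% acacia/water. Hexobarbital 100 mg/kg ip, solubilized with stoichiometric NaOH, given 1.0 h later. Duration of loss of righting reflex to the nearest minute. Mean ± SEM, percent increase over hexobarbital control, p < 0.05 significance.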

For test [18], the system named is Mus musculus. Kind of test: Effect on Hexobarbitol-Induced sleeping time in mice at a dose of 7.6 mg/kg peroral administration. In kind it is functional. The note with it: route oral. In a few lines:
as §4

Test [19] concerns Mus musculus. Kind of test: Antagonistic activity against MES-induced seizures after oral administration to mice. The class given is functional. In a few lines: as §1
The test system of test [20] is Mus musculus. Kind of test: Effect on Hexobarbitol-Induced sleeping time in mice at a dose of 30.4 mg/kg peroral administration. The note with it: route oral. In kind it is functional. The gist of the method:
as §4

Test [21] concerns Mus musculus. Put plainly: Effect on Hexobarbitol-Induced sleeping time in mice at a dose of 15.2 mg/kg peroral administration. The class given is functional. The note with it: route oral. The gist of the method: as §4
The test system of test [22] is Mus musculus. Put plainly: Ataxia or neurological deficit was measured as horizontal screen test(HS) in mice at a dose of 160 mg/kg; NA means Not active. In kind it is functional, organism-based. On the set-up: dose 160 mg/kg.

Take `O=C1NC(=O)C(c2ccccc2)(c2ccccc2)N1` [PHENYTOIN]: the results for the ED50 in the test with Mus musculus [1] and in the test listed under Mus musculus [3] were 9.4 mg/kg and 210 mg/kg, respectively. In the test with Mus musculus [2], this molecule displayed a TPE of 1 h.

Consider `CC(=O)Nc1ccc(C(=O)Nc2c(C)cccc2C)cc1C`, for which the Concentration was 79 ng/mL in the test on Mus musculus [4], 97 ng/mL in the test with Mus musculus [5] and 91 ng/mL in the test with Mus musculus [6]. Moreover, the ED50 amounted to 4.5 mg/kg in the test on Mus musculus [1] and 56 mg/kg in the test listed under Mus musculus [3]. In addition, the TPE with Mus musculus [2] was found to be 1 h.

Regarding `Cc1cc(C(=O)Nc2c(C)cccc2C)cc(C)c1N`, the figures for the Concentration in the test with Mus musculus [4], in the test with Mus musculus [5] and in the test on Mus musculus [6] were 1480 ng/mL, 1160 ng/mL and 1060 ng/mL, respectively. Also, the TPE in the test on Mus musculus [2] came to 1 h. Further, the values for the ED50 in the test filed under Mus musculus [3] and with Mus musculus [7] were 64 mg/kg and 5.6 mg/kg, respectively.

In the case of `CC(=O)Nc1ccc(C(=O)Nc2c(C)cccc2C)cc1`, the Concentration in the test with Mus musculus [4] is 412 ng/mL; with Mus musculus [5], 587 ng/mL; in the test on Mus musculus [8] it was 225 ng/mL; with Mus musculus [6], 545 ng/mL; in the test with Mus musculus [9] it was 425 ng/mL. The molecule also gave an ED50 in the test on Mus musculus [1] of 3.8 mg/kg. The TPE in the test on Mus musculus [2] worked out at 2 h. Also, the ED50 result in the test with Mus musculus [10] was “inactive”.

The molecule `Cc1cccc(C)c1NC(=O)c1ccc(N)cc1` [AMELTOLIDE] yielded a PI in test [11] of 13. The Concentration was found to be 1090 ng/mL in the test with Mus musculus [4]; 893 ng/mL in the test on Mus musculus [5]; 299 ng/mL with Mus musculus [8]; 656 ng/mL in the test on Mus musculus [6]; 394 ng/mL in the test with Mus musculus [9]. Also, the ED50 in the test with Mus musculus [1] came out at 1.7 mg/kg; in the test filed under Mus musculus [3], 23 mg/kg. Moreover, the Sleeping time with Mus musculus [12] was determined as 75 min; in the test on Mus musculus [13], 69.3 min; in the test on Mus musculus [14], 76.4 min; in the test on Mus musculus [15] it was 59.6 min; with Mus musculus [16], 67.9 min. This molecule had a TPE with Mus musculus [2] of 0.5 h.

For `Cc1cc(C(=O)Nc2c(C)cccc2C)ccc1N`, the Sleeping time with Mus musculus [17] amounted to 85.6 min; in the test on Mus musculus [18] it was 97.9 min; with Mus musculus [20], 133.8 min; with Mus musculus [21], 85.5 min; in the test on Mus musculus [15], 66.4 min. Moreover, the ED50 came out at 3.5 mg/kg with Mus musculus [19] and 84 mg/kg in the test listed under Mus musculus [3]. In the test on Mus musculus [2], this molecule registered a TPE of 1 h.

On to `CC(=O)Nc1c(C)cc(C(=O)Nc2c(C)cccc2C)cc1C`, for which the ED50 entry in the test with Mus musculus [22] was “inactive”. In the test on Mus musculus [1], this molecule displayed an ED50 of 170 mg/kg. In the test with Mus musculus [2], the TPE is 2 h.
